By IC50 is commonly meant the concentration that gives 50% inhibition. Higher therefore signals weaker potency.

The results in this text go back to ChEMBL document CHEMBL3414513, “Synthesis and biological evaluation of betulonic acid derivatives as antitumor agents” (Eur J Med Chem, 2015).

Holding throughout (format): functional, cell-based
One experiment deals with A-375. The experiment can be described thus: Cytotoxicity against human A375 cells after 72 hrs by MTT assay. As to conditions: for IC50: A-375, 72 h. In a few lines: (§1)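 Cancer lines grown in RPMI 1640 with 10% heat-inactivated FBS, 37 °C, 5% CO2. Cells trypsinized at 80-90% confluence, seeded at 2×10^3/well overnight, then given compounds (DMSO stocks diluted in medium) at various concentrations for 72 h at 37 °C. Controls: 0.1% DMSO negative, adriamycin positive. MTT (5 mg/ml) added for 4 h, formazan dissolved in SDS 12 h, A595 read. IC50 from dose-response curves.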
For orientation: Formazan colour is commonly taken as a measure of viable cells.

A further experiment concerns MCF7. The experiment can be described thus: Cytotoxicity against human MCF7 cells after 72 hrs by MTT assay. As to conditions: for IC50: MCF7, 72 h. In a few lines:
as §1

A further experiment relates to MGC-803. The experiment can be described thus: Cytotoxicity against human MGC803 cells after 72 hrs by MTT assay. The following applies: for IC50: MGC-803, 72 h. The procedure, abridged:
as §1

The test system of another experiment is Bcap37. Kind of experiment: Cytotoxicity against human Bcap37 cells after 72 hrs by MTT assay. As to conditions: for IC50: Bcap37, 72 h. The procedure, abridged:
as §1

Experiment [1] in a line: (§2) Cytotoxicity against human PC3 cells after 72 hrs by MTT assay. As to conditions: PC-3, 72 h. The procedure, abridged: (§3)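 Cells trypsinized at 80-90% confluence, seeded at 2×10^3/well overnight, then given compounds (DMSO stocks diluted in medium) at various concentrations for 72 h at 37 °C. Controls: 0.1% DMSO negative, adriamycin positive. MTT (5 mg/ml) added for 4 h, formazan dissolved in SDS 12 h, A595 read. IC50 from dose-response curves.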

A further experiment has as its system PC-3. The description is as §2. In a few lines:
as §3

`C=C(C)[C@@H]1CC[C@]2(C(=O)OCCCCN3CCOCC3)CC[C@]3(C)[C@H](CC[C@@H]4[C@@]5(C)CCC(=O)C(C)(C)[C@@H]5CC[C@]43C)[C@@H]12`: the Activity result in the experiment with A-375, with MCF7, in the experiment with MGC-803, with Bcap37 and with PC-3 was “Dose-dependent effect” throughout. Moreover, the IC50 was 6.8 µM in the experiment on A-375; 8.5 µM in the experiment with MCF7; 5.6 µM in the experiment with MGC-803; 5.2 µM in the experiment on Bcap37; 7.2 µM in experiment [1].
Regarding `C=C(C)[C@@H]1CC[C@]2(C(=O)OCCN(CC)CC)CC[C@]3(C)[C@H](CC[C@@H]4[C@@]5(C)CCC(=O)C(C)(C)[C@@H]5CC[C@]43C)[C@@H]12`, the Activity entry with A-375, in the experiment with MCF7, in the experiment on MGC-803, in the experiment on Bcap37 and in the experiment with PC-3 was “Dose-dependent effect” each time. For the same compound, the IC50 in the experiment with A-375 came to 14.3 µM; with MCF7, 12.8 µM; in the experiment on MGC-803, 11.7 µM; in the experiment with Bcap37 it was 15.6 µM; in experiment [1], 10.1 µM.
`C=C(C)[C@@H]1CC[C@]2(C(=O)OCCCN3CCCC3)CC[C@]3(C)[C@H](CC[C@@H]4[C@@]5(C)CCC(=O)C(C)(C)[C@@H]5CC[C@]43C)[C@@H]12`: the Activity entry in the experiment with A-375, in the experiment on MCF7, in the experiment on MGC-803, in the experiment with Bcap37 and with PC-3 was “Dose-dependent effect” in each case. Besides, the IC50 in the experiment on A-375 came out at 8.3 µM; with MCF7 it was 8.4 µM; in the experiment with MGC-803, 7.4 µM; in the experiment with Bcap37, 9.2 µM; in experiment [1], 7.6 µM.
`C=C(C)[C@@H]1CC[C@]2(C(=O)OCCN3CCCC3)CC[C@]3(C)[C@H](CC[C@@H]4[C@@]5(C)CCC(=O)C(C)(C)[C@@H]5CC[C@]43C)[C@@H]12`: the Activity result in the experiment with A-375, with MCF7, with MGC-803, in the experiment with Bcap37 and in the experiment with PC-3 was “Dose-dependent effect” throughout. Further, the IC50 was 9.7 µM in the experiment with A-375; 9.4 µM in the experiment with MCF7; 10.8 µM with MGC-803; 10.2 µM in the experiment with Bcap37; 12.3 µM in experiment [1].
On to `C=C(C)[C@@H]1CC[C@]2(C(=O)OCCCN(CC)CC)CC[C@]3(C)[C@H](CC[C@@H]4[C@@]5(C)CCC(=O)C(C)(C)[C@@H]5CC[C@]43C)[C@@H]12`, for which the Activity entry with A-375, in the experiment with MCF7, in the experiment with MGC-803, in the experiment on Bcap37 and in the experiment on PC-3 was “Dose-dependent effect” each time. Also, the IC50 with A-375 came out at 9.3 µM; in the experiment on MCF7, 7.3 µM; in the experiment with MGC-803, 6.8 µM; with Bcap37 it was 6.1 µM; in experiment [1] it was 7 µM.
In the case of `C=C(C)[C@@H]1CC[C@]2(C(=O)OCCCN3CCCCC3)CC[C@]3(C)[C@H](CC[C@@H]4[C@@]5(C)CCC(=O)C(C)(C)[C@@H]5CC[C@]43C)[C@@H]12`, the Activity result with A-375, in the experiment on MCF7, in the experiment on MGC-803, with Bcap37 and in the experiment with PC-3 was “Dose-dependent effect” in each case. Further, the IC50 in the experiment with A-375 stood at 9.5 µM; with MCF7, 6.6 µM; in the experiment on MGC-803, 6.3 µM; with Bcap37, 9.5 µM; in experiment [1] it was 5.7 µM.
Consider `C=C(C)[C@@H]1CC[C@]2(C(=O)OCCCCBr)CC[C@]3(C)[C@H](CC[C@@H]4[C@@]5(C)CCC(=O)C(C)(C)[C@@H]5CC[C@]43C)[C@@H]12`, for which the Activity entry with A-375, with MCF7, in the experiment with MGC-803, in the experiment with Bcap37 and with PC-3 was “Dose-dependent effect” in each case. For the same compound, the IC50 (in the experiment on A-375; in the experiment on MCF7; in the experiment with MGC-803; in the experiment on Bcap37; in experiment [1]) was more than 20 µM throughout.
On to `C=C(C)[C@@H]1CC[C@]2(C(=O)OCCCN3CCOCC3)CC[C@]3(C)[C@H](CC[C@@H]4[C@@]5(C)CCC(=O)C(C)(C)[C@@H]5CC[C@]43C)[C@@H]12`, for which the Activity entry in the experiment on A-375, in the experiment on MCF7, in the experiment with MGC-803, in the experiment with Bcap37 and in the experiment with PC-3 was “Dose-dependent effect” throughout. Further, the IC50 in the experiment with A-375 stood at 8.6 µM; in the experiment on MCF7, 9.3 µM; in the experiment on MGC-803 it was 5.6 µM; with Bcap37, 7.2 µM; in experiment [1], 6.6 µM.
With `C=C(C)[C@@H]1CC[C@]2(C(=O)O)CC[C@]3(C)[C@H](CC[C@@H]4[C@@]5(C)CCC(=O)C(C)(C)[C@@H]5CC[C@]43C)[C@@H]12` [BETUNOLIC ACID], the Activity result with A-375, with MCF7, with Bcap37 and in the experiment with PC-3 was “Dose-dependent effect” in each case. For the same compound, the IC50 in the experiment with A-375 stood at 28.9 µM; in the experiment with MCF7 it was 18.2 µM; in the experiment on MGC-803 it was 17.7 µM; with Bcap37 it was 25.7 µM; in experiment [1] it was 13.9 µM.
In the case of `C=C(C)[C@@H]1CC[C@]2(C(=O)OCCN3CCN(C(=O)/C=C/c4ccccc4)CC3)CC[C@]3(C)[C@H](CC[C@@H]4[C@@]5(C)CCC(=O)C(C)(C)[C@@H]5CC[C@]43C)[C@@H]12`, the Activity result in the experiment with A-375, in the experiment with MCF7, with MGC-803, with Bcap37 and in the experiment with PC-3 was “Dose-dependent effect” in each case. Besides, the IC50 came out at 9.3 µM with A-375; 7.3 µM with MCF7; 13.4 µM in the experiment with MGC-803; 9.4 µM with Bcap37; 11 µM in experiment [1].
For `C=C(C)[C@@H]1CC[C@]2(C(=O)OCCN3CCN(C(=O)c4c(F)cccc4Cl)CC3)CC[C@]3(C)[C@H](CC[C@@H]4[C@@]5(C)CCC(=O)C(C)(C)[C@@H]5CC[C@]43C)[C@@H]12`, the Activity entry in the experiment on A-375, in the experiment with MCF7, in the experiment on MGC-803, in the experiment on Bcap37 and in the experiment with PC-3 was “Dose-dependent effect” in each case. The IC50 in the experiment with A-375 is 8.4 µM; in the experiment on MCF7, 8.1 µM; in the experiment with MGC-803, 5.3 µM; in the experiment with Bcap37, 7.5 µM; in experiment [1], 9.3 µM.
Consider `C=C(C)[C@@H]1CC[C@]2(C(=O)OCCN3CCN(C(=O)C(CC)CCCC)CC3)CC[C@]3(C)[C@H](CC[C@@H]4[C@@]5(C)CCC(=O)C(C)(C)[C@@H]5CC[C@]43C)[C@@H]12` (some centres undefined), for which the Activity entry with A-375, in the experiment on MCF7, in the experiment with MGC-803, in the experiment with Bcap37 and in the experiment on PC-3 was “Dose-dependent effect” throughout. Moreover, the IC50 was more than 20 µM in the experiment on A-375; 15.4 µM in the experiment with MCF7; 13.4 µM in the experiment with MGC-803; 18.7 µM in the experiment with Bcap37; more than 20 µM in experiment [1].
`C=C(C)[C@@H]1CC[C@]2(C(=O)OCCBr)CC[C@]3(C)[C@H](CC[C@@H]4[C@@]5(C)CCC(=O)C(C)(C)[C@@H]5CC[C@]43C)[C@@H]12`: the Activity result with A-375, with MCF7, in the experiment with MGC-803, with Bcap37 and in the experiment on PC-3 was “Dose-dependent effect” each time. The IC50 (in the experiment with A-375; in the experiment with MCF7; in the experiment on MGC-803; in the experiment on Bcap37; in experiment [1]) was more than 20 µM in each case.
With `C=C(C)[C@@H]1CC[C@]2(C(=O)OCCN3CCN(C(=O)c4cccc(F)c4)CC3)CC[C@]3(C)[C@H](CC[C@@H]4[C@@]5(C)CCC(=O)C(C)(C)[C@@H]5CC[C@]43C)[C@@H]12`, the Activity result in the experiment with A-375, with MCF7, in the experiment on MGC-803, in the experiment with Bcap37 and in the experiment with PC-3 was “Dose-dependent effect” in each case. The concentration for half-maximal inhibition (IC50) in the experiment on A-375 was found to be 7.6 µM; in the experiment on MCF7 it was 5.4 µM; in the experiment on MGC-803, 4.9 µM; in the experiment with Bcap37, 6.4 µM; in experiment [1] it was 6.8 µM.
